Assay results: ChEMBL document CHEMBL3797060, “Discovery of 5-Chloro-1-(5-chloro-2-(methylsulfonyl)benzyl)-2-imino-1,2-dihydropyridine-3-carboxamide (TAK-259) as a Novel, Selective, and Orally Active α1D Adrenoceptor Antagonist with Antiurinary Frequency Effects: Reducing Human Ether-a-go-go-Related Gene (hERG) Liabilities” (J Med Chem, 2016)

Tests used:
[1] = Clearance in human liver microsomes at 1 uM after 15 to 30 mins by LC/MS/MS analysis; assay type: ADME; settings: read-out: CLH
Outline: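 Incubated with 0.2 mg/mL microsomal protein in 50 mM potassium phosphate, pH 7.4. Reaction started with an NADPH-generating system (MgCl2, glucose-6-phosphate, β-NADP+, G6P dehydrogenase). Stopped with acetonitrile at 15 and 30 min, then analysed for remaining compound. Metabolic velocity taken as the slope of the concentration-time plot.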

CYP3A4 = CYP3A4 (Homo sapiens, UniProt P08684); assay: Reversible inhibition of CYP3A4 in human liver microsomes at 10 uM using midazolam as substrate incubated for 10 mins by LC/MS/MS analysis; assay type: ADME; settings: probe midazolam
Outline: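 Midazolam incubated with 0.1 mg/mL microsomes and test compound at 37 °C. Stopped with acetonitrile/water and centrifuged. 1'-Hydroxymidazolam peak measured in the supernatant.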

[2] = target: Voltage-gated inwardly rectifying potassium channel KCNH2 (Homo sapiens, UniProt Q12809); assay: Inhibition of human ERG channel expressed in CHO cells assessed as peak tail current at 10 uM incubated for 5 mins by patch-clamp assay; assay type: cell-based; settings: cho, 5 min, 10 µM
Outline: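 CHO cells stably expressing hERG, grown at 32 °C, 5% CO2 in Ham's F-12 with 10% FBS and 500 µg/mL Geneticin. Population patch clamp with PBS (Ca/Mg) outside, KCl/MgCl2/EGTA/HEPES pH 7.3 inside, amphotericin B perforation. Holding −80 mV, step to 40 mV 2 s, then −50 mV 2 s. Peak tail current taken before and after 5 min compound exposure, inhibition = 100 − post/pre×100, n = 3 or 4.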

[3] = Permeability of compound at pH 7.4 by PAMPA; assay type: ADME; settings: read-out: permeability

CYP3A4, sequence (P08684 whole entry): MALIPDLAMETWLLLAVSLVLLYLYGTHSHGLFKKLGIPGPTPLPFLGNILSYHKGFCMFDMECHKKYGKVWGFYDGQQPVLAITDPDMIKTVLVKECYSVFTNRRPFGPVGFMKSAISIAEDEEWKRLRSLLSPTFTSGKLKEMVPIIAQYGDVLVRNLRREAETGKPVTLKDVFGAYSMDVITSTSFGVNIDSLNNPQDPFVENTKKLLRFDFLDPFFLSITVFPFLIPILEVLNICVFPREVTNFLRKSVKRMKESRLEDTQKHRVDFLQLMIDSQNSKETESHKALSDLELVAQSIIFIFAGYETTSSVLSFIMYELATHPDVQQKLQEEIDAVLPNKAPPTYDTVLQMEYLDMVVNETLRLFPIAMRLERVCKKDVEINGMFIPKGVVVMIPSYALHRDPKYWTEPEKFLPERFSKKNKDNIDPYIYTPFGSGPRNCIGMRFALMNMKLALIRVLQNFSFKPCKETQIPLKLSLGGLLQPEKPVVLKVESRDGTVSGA
Voltage-gated inwardly rectifying potassium channel KCNH2, sequence (Q12809 whole entry): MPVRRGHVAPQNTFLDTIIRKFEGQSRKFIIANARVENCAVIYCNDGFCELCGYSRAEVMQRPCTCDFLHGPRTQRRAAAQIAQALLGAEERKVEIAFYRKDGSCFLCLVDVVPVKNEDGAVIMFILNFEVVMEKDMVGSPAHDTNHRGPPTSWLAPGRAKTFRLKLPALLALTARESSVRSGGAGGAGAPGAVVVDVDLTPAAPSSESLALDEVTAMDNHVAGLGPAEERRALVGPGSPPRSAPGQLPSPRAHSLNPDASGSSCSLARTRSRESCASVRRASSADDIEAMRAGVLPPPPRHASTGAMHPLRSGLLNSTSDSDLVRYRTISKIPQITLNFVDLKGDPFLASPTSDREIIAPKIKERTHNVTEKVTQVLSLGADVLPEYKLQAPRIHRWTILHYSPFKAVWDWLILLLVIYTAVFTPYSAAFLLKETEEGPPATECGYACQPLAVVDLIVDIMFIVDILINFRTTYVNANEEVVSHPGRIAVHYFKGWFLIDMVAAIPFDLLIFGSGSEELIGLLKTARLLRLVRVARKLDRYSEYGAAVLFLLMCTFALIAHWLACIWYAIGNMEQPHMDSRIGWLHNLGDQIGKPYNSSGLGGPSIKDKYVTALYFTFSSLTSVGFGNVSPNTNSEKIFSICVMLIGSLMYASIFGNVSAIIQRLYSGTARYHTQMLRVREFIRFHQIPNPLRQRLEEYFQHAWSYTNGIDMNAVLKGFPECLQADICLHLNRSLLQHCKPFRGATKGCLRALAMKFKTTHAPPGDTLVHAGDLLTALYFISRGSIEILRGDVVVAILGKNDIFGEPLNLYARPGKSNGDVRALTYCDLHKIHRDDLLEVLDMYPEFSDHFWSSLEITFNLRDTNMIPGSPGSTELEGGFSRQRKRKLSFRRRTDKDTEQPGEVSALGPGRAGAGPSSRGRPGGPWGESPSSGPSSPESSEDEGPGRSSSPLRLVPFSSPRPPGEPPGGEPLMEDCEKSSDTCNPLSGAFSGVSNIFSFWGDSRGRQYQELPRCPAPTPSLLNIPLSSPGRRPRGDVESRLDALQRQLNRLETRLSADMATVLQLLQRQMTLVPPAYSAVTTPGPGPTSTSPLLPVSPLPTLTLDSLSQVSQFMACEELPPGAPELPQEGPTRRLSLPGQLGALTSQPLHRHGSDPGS

Cl.N=c1c(C(N)=O)cc(Cl)cn1Cc1cccc(Cl)c1
microsomal CLint at 1 µM [1]: 3 µL/min/mg | inhibition at 10 min, 10 µM (CYP3A4): -1.6% | inhibition (INH) [2]: 47% | Papp [3]: 11.6 ×10⁻⁶ cm/s
